Source: ChEMBL document CHEMBL5058577, “EUbOPEN Chemogenomics Library 2 (Multiplex)” (2022)

System: U2OS
Experiment: Multiplex assay against U2OS
Format: toxicity, cell-based
Conditions: human
Method in brief: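 Live cells were stained at seeding with Hoechst33342, BioTracker Green Microtubule Cytoskeleton Dye, MitoTracker Red and Annexin V Alexa Fluor 680, then imaged on a CQ1 microscope at 37°C and 5% CO2 after compound addition. CellPathfinder machine-learning gating split cells into Hoechst high-intensity objects or normal cells. Normal cells were split into healthy, pyknosed or fragmented nuclei, and pyknosed cells into mitotic or apoptotic. Tubulin, mitochondrial-mass and membrane-permeability phenotypes are per cents of healthy-nucleus cells.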

[1] = 12 h, 1 µM, compound concentration 1 uM, replicate 1
[2] = 12 h, 1 µM, compound concentration 1 uM, replicate 2
[3] = 12 h, 10 µM, compound concentration 10 uM, replicate 1
[4] = 12 h, 10 µM, compound concentration 10 uM, replicate 2
[5] = 24 h, 1 µM, compound concentration 1 uM, replicate 1
[6] = 24 h, 1 µM, compound concentration 1 uM, replicate 2
[7] = 24 h, 10 µM, compound concentration 10 uM, replicate 1
[8] = 24 h, 10 µM, compound concentration 10 uM, replicate 2
[9] = 48 h, 1 µM, compound concentration 1 uM, replicate 1
[10] = 48 h, 1 µM, compound concentration 1 uM, replicate 2
[11] = 48 h, 10 µM, compound concentration 10 uM, replicate 1
[12] = 48 h, 10 µM, compound concentration 10 uM, replicate 2

CC(C)(C)c1ccc(CSc2cnn(C(C)(C)C)c(=O)c2Cl)cc1 [PYRIDABEN]
Population Apoptotic (%) [1]: 79%
Population Fragmented Nuclei (%) [1]: 28%
Population Healthy Nuclei (%) [1]: 61%
Population Hoechst High Intensity Objects (%) [1]: 3%
Population Membrane Permeable-Phenotype (%) [1]: 3%
Population Mitochondria Different-Phenotype (%) [1]: 1%
Population Mitotic Cells (%) [1]: 20%
Population Normal (%) [1]: 97%
Population Pyknosed Nuclei (%) [1]: 9%
Population Tubulin-Different-Phenotype (%) [1]: 2%
Total Cell Count [1]: 267
Population Apoptotic (%) [2]: 63%
Population Fragmented Nuclei (%) [2]: 11%
Population Healthy Nuclei (%) [2]: 81%
Population Hoechst High Intensity Objects (%) [2]: 0%
Population Membrane Permeable-Phenotype (%) [2]: 4%
Population Mitotic Cells (%) [2]: 36%
Population Normal (%) [2]: 99%
Population Pyknosed Nuclei (%) [2]: 7%
Population Tubulin-Different-Phenotype (%) [2]: 3%
Total Cell Count [2]: 152
Population Apoptotic (%) [3]: 83%
Population Fragmented Nuclei (%) [3]: 28%
Population Healthy Nuclei (%) [3]: 57%
Population Hoechst High Intensity Objects (%) [3]: 1%
Population Membrane Permeable-Phenotype (%) [3]: 5%
Population Mitochondria Different-Phenotype (%) [3]: 5%
Population Mitotic Cells (%) [3]: 16%
Population Normal (%) [3]: 98%
Population Pyknosed Nuclei (%) [3]: 14%
Population Tubulin-Different-Phenotype (%) [3]: 3%
Total Cell Count [3]: 209
Population Apoptotic (%) [4]: 87%
Population Fragmented Nuclei (%) [4]: 15%
Population Healthy Nuclei (%) [4]: 73%
Population Hoechst High Intensity Objects (%) [4]: 0%
Population Mitochondria Different-Phenotype (%) [4]: 2%
Population Mitotic Cells (%) [4]: 12%
Population Normal (%) [4]: 100%
Population Pyknosed Nuclei (%) [4]: 11%
Population Tubulin-Different-Phenotype (%) [4]: 2%
Total Cell Count [4]: 141
Population Apoptotic (%) [5]: 83%
Population Fragmented Nuclei (%) [5]: 28%
Population Healthy Nuclei (%) [5]: 58%
Population Hoechst High Intensity Objects (%) [5]: 1%
Population Membrane Permeable-Phenotype (%) [5]: 4%
Population Mitochondria Different-Phenotype (%) [5]: 1%
Population Mitotic Cells (%) [5]: 16%
Population Normal (%) [5]: 98%
Population Pyknosed Nuclei (%) [5]: 13%
Population Tubulin-Different-Phenotype (%) [5]: 1%
Total Cell Count [5]: 286
Population Apoptotic (%) [6]: 100%
Population Fragmented Nuclei (%) [6]: 19%
Population Healthy Nuclei (%) [6]: 75%
Population Hoechst High Intensity Objects (%) [6]: 2%
Population Membrane Permeable-Phenotype (%) [6]: 3%
Population Mitotic Cells (%) [6]: 0%
Population Normal (%) [6]: 97%
Population Pyknosed Nuclei (%) [6]: 5%
Total Cell Count [6]: 186
Population Apoptotic (%) [7]: 80%
Population Fragmented Nuclei (%) [7]: 22%
Population Healthy Nuclei (%) [7]: 61%
Population Hoechst High Intensity Objects (%) [7]: 2%
Population Membrane Permeable-Phenotype (%) [7]: 8%
Population Mitochondria Different-Phenotype (%) [7]: 3%
Population Mitotic Cells (%) [7]: 19%
Population Normal (%) [7]: 97%
Population Pyknosed Nuclei (%) [7]: 15%
Population Tubulin-Different-Phenotype (%) [7]: 6%
Total Cell Count [7]: 234
Population Fragmented Nuclei (%) [8]: 19%
Population Healthy Nuclei (%) [8]: 68%
Population Hoechst High Intensity Objects (%) [8]: 1%
Population Membrane Permeable-Phenotype (%) [8]: 6%
Population Mitochondria Different-Phenotype (%) [8]: 1%
Population Mitotic Cells (%) [8]: 20%
Population Normal (%) [8]: 98%
Population Pyknosed Nuclei (%) [8]: 12%
Population Tubulin-Different-Phenotype (%) [8]: 2%
Total Cell Count [8]: 167
Population Apoptotic (%) [9]: 76%
Population Fragmented Nuclei (%) [9]: 26%
Population Healthy Nuclei (%) [9]: 63%
Population Hoechst High Intensity Objects (%) [9]: 3%
Population Membrane Permeable-Phenotype (%) [9]: 6%
Population Mitochondria Different-Phenotype (%) [9]: 3%
Population Mitotic Cells (%) [9]: 23%
Population Normal (%) [9]: 96%
Population Pyknosed Nuclei (%) [9]: 9%
Population Tubulin-Different-Phenotype (%) [9]: 3%
Total Cell Count [9]: 361
Population Apoptotic (%) [10]: 84%
Population Fragmented Nuclei (%) [10]: 19%
Population Healthy Nuclei (%) [10]: 70%
Population Hoechst High Intensity Objects (%) [10]: 6%
Population Membrane Permeable-Phenotype (%) [10]: 5%
Population Mitotic Cells (%) [10]: 15%
Population Normal (%) [10]: 93%
Population Tubulin-Different-Phenotype (%) [10]: 2%
Total Cell Count [10]: 212
Population Apoptotic (%) [11]: 90%
Population Fragmented Nuclei (%) [11]: 20%
Population Healthy Nuclei (%) [11]: 64%
Population Hoechst High Intensity Objects (%) [11]: 4%
Population Membrane Permeable-Phenotype (%) [11]: 9%
Population Mitochondria Different-Phenotype (%) [11]: 4%
Population Mitotic Cells (%) [11]: 10%
Population Normal (%) [11]: 95%
Population Pyknosed Nuclei (%) [11]: 14%
Population Tubulin-Different-Phenotype (%) [11]: 6%
Total Cell Count [11]: 280
Population Apoptotic (%) [12]: 95%
Population Fragmented Nuclei (%) [12]: 16%
Population Healthy Nuclei (%) [12]: 70%
Population Hoechst High Intensity Objects (%) [12]: 3%
Population Membrane Permeable-Phenotype (%) [12]: 5%
Population Mitochondria Different-Phenotype (%) [12]: 6%
Population Mitotic Cells (%) [12]: 4%
Population Normal (%) [12]: 96%
Population Pyknosed Nuclei (%) [12]: 13%
Population Tubulin-Different-Phenotype (%) [12]: 4%
Total Cell Count [12]: 191
